The values that follow come from ChEMBL document CHEMBL1140177 (J Med Chem, 2008).

Structures are written as SMILES. ≈ marks a conversion by molar mass, not a printed value.

Data set [1] has as its system Human immunodeficiency virus 1. In words: Antiviral activity against HIV1 with reverse transcriptase L100I mutant in presence of 40% normal human serum. Type of data set: functional, organism-based.
The subject of data set [2] is Human immunodeficiency virus 1. Kind of data set: Antiviral activity against HIV1 with reverse transcriptase Y181C mutant in presence of 40% normal human serum. It is filed as functional, organism-based.
The nature of data set [3]: AUC in Sprague-Dawley rat at 10 mg/kg, po. Type of data set: ADME, organism-based. Also on record: dose 10 mg/kg, route oral. The settings on record: plasma.
Data set [4] is described as follows: Oral bioavailability in Beagle dog at 2 mg/kg. The following applies: in vivo. Type of data set: ADME, organism-based, Canis lupus familiaris. In a few lines:
(§1)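 Two beagle dogs, averaged. Oral dose 2 mpk in Imwitor/Tween; intravenous dose 0.25 mpk in DMSO.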

The subject of data set [5] is Human immunodeficiency virus 1. Kind of data set: Antiviral activity against HIV1 with reverse transcriptase K101E/G190A mutant in presence of 40% normal human serum. Type of data set: functional, organism-based.
A short description of data set [6]: Solubility at pH 7. Type of data set: physicochemical. The following applies: buffer.
A short description of data set [7]: Oral bioavailability in rhesus monkey at 10 mg/kg. The following applies: in vivo. Type of data set: ADME, organism-based, Macaca mulatta.
Data set [8] in a line: Solubility at pH 2. It is filed as physicochemical. The settings on record: buffer.
The test system of data set [9] is Human immunodeficiency virus 1. In words: Antiviral activity against HIV1 with reverse transcriptase G190A mutant in presence of 40% normal human serum. Type of data set: functional, organism-based.
The test system of data set [10] is Human immunodeficiency virus 1. In words: Antiviral activity against HIV1 with reverse transcriptase K103N/Y181C mutant in presence of 40% normal human serum. Type of data set: functional, organism-based.
Data set [11] has as its system Human immunodeficiency virus 1. In words: Antiviral activity against HIV1 with reverse transcriptase Y181C/G190A mutant in presence of 40% normal human serum. It is filed as functional, organism-based.
Data set [12] is described as follows: Volume of distribution in rhesus monkey at 10 mg/kg, po and 1 mg/kg, iv. It is filed as ADME, organism-based, Macaca mulatta. The settings on record: in vivo. In short, it runs like this: (§2)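 Two rhesus macaques, averaged. Oral dose 10 mpk in Imwitor/Tween; intravenous dose 1 mpk in DMSO.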
Data set [13] in a line: Clearance in Beagle dog at 2 mg/kg, po and 0.25 mg/kg, iv. It is filed as ADME, organism-based, Canis lupus familiaris. The following applies: in vivo. In a few lines: as §1
Data set [14] in a line: Half life in Sprague-Dawley rat at 10 mg/kg, po and 2 mg/kg, iv. The settings on record: in vivo. Type of data set: ADME, organism-based.
Data set [15] deals with Human immunodeficiency virus type 1 reverse transcriptase (Human immunodeficiency virus 1, UniProt Q72547, Y181C). In words: Inhibition of HIV1 RT polymerase Y181C mutant by SPA.
Data set [16] has as its system Human immunodeficiency virus 1. In words: Antiviral activity against HIV1 with reverse transcriptase K103N/G190A mutant in presence of 40% normal human serum. Type of data set: functional, organism-based.
Data set [17] can be described thus: AUC in Beagle dog at 2 mg/kg, po. It is filed as ADME, organism-based, Canis lupus familiaris. Also noted: dose 2 mg/kg, route oral. The following applies: plasma. In a few lines:
as §1

Data set [18] relates to Human immunodeficiency virus 1. In words: Antiviral activity against HIV1 with reverse transcriptase Y188L mutant in presence of 40% normal human serum. It is filed as functional, organism-based.
For data set [19], the system named is Human immunodeficiency virus 1. In words: Antiviral activity against HIV1 with reverse transcriptase K103N/V179E mutant in presence of 40% normal human serum. It is filed as functional, organism-based.
For data set [20], the system named is Human immunodeficiency virus 1. Kind of data set: Antiviral activity against wild type HIV1 in presence of 40% normal human serum. Type of data set: functional, organism-based. In short, it runs like this: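 Monogram Bioscience PhenoScreen cell-culture assay run with 40% NHS. […] Value is the geometric mean of n = 2.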
The subject of data set [21] is Human immunodeficiency virus 1. In words: Antiviral activity against HIV1 with reverse transcriptase K103N mutant infected in human MT4 cells after 72 hrs in presence of 10% fetal bovine serum. It is filed as functional. The settings on record: Human immunodeficiency virus 1, MT4, 72 h; read-out: CIC95. In short, it runs like this:
(§3)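 Mutant HIV-1 spread was assayed in MT-4 human T-lymphoid cells kept in RPMI 1640 with 10% FBS. CIC95 is the concentration that inhibits viral spread by >95%. Values are geometric means of two determinations, or mean with standard deviation where n > 3. Cytotoxicity was checked up to an assay limit of 8.3 µM.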

Data set [22] relates to Human immunodeficiency virus 1. Kind of data set: Antiviral activity against wild type HIV1 infected in human MT4 cells after 72 hrs in presence of 50% normal human serum. It is filed as functional. The following applies: Human immunodeficiency virus 1, MT4, 72 h; read-out: CIC95. In a few lines:
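MT-4 human T-lymphoid cells in RPMI 1640 with 50% NHS. CIC95 is the concentration that inhibits viral spread by >95%. Values are either geometric means of two determinations or given with standard deviations for n > 3 or n > 50.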

Data set [23] concerns Human immunodeficiency virus 1. In words: Antiviral activity against wild type HIV1 infected in human MT4 cells after 72 hrs in presence of 10% fetal bovine serum. It is filed as functional. The settings on record: Human immunodeficiency virus 1, MT4, 72 h; read-out: CIC95. In a few lines:
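MT-4 human T-lymphoid cells in RPMI 1640 with 10% FBS. CIC95 is the concentration that inhibits viral spread by >95%. Values are either geometric means of two determinations or given with standard deviations for n > 3 or n > 50.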

Data set [24] in a line: Clearance in rhesus monkey at 10 mg/kg, po and 1 mg/kg, iv. It is filed as ADME, organism-based, Macaca mulatta. The settings on record: in vivo. In a few lines: as §2
Data set [25] deals with Human immunodeficiency virus type 1 reverse transcriptase (Human immunodeficiency virus 1, UniProt Q72547, K103N). In words: Inhibition of HIV1 RT polymerase K103N mutant by SPA.
Data set [26] has as its system Human immunodeficiency virus 1. Kind of data set: Antiviral activity against HIV1 with reverse transcriptase K103N mutant in presence of 40% normal human serum. Type of data set: functional, organism-based.
Data set [27] is described as follows: Oral bioavailability in Sprague-Dawley rat at 10 mg/kg. It is filed as ADME, organism-based. The settings on record: in vivo.
The nature of data set [28]: Half life in Beagle dog at 2 mg/kg, po and 0.25 mg/kg, iv. The following applies: in vivo. It is filed as ADME, organism-based, Canis lupus familiaris. In a few lines:
as §1

The target in data set [29] is Human immunodeficiency virus type 1 reverse transcriptase (Human immunodeficiency virus 1, UniProt Q72547). Kind of data set: Inhibition of wild type HIV1 RT polymerase by SPA.
The subject of data set [30] is Human immunodeficiency virus 1. In words: Antiviral activity against HIV1 with reverse transcriptase Y181C mutant infected in human MT4 cells after 72 hrs in presence of 10% fetal bovine serum. It is filed as functional. The following applies: Human immunodeficiency virus 1, MT4, 72 h; read-out: CIC95. In short, it runs like this:
as §3

The nature of data set [31]: Volume of distribution in Sprague-Dawley rat at 10 mg/kg, po and 2 mg/kg, iv. Type of data set: ADME, organism-based. The settings on record: in vivo.
Data set [32] has as its system Human immunodeficiency virus 1. Kind of data set: Antiviral activity against HIV1 with reverse transcriptase G190S mutant in presence of 40% normal human serum. Type of data set: functional, organism-based.
Data set [33] in a line: Half life in rhesus monkey at 10 mg/kg, po and 1 mg/kg, iv. Type of data set: ADME, organism-based, Macaca mulatta. The following applies: in vivo. In a few lines:
as §2

Data set [34] can be described thus: Clearance in Sprague-Dawley rat at 10 mg/kg, po and 2 mg/kg, iv. It is filed as ADME, organism-based. The settings on record: in vivo.
The nature of data set [35]: AUC in rhesus monkey at 10 mg/kg, po. Type of data set: ADME, organism-based, Macaca mulatta. Also noted: dose 10 mg/kg, route oral. The following applies: plasma.
Data set [36] concerns Human immunodeficiency virus 1. Kind of data set: Antiviral activity against HIV1 with reverse transcriptase K103N/P225H mutant in presence of 40% normal human serum. It is filed as functional, organism-based.
Data set [37] can be described thus: Volume of distribution in Beagle dog at 2 mg/kg, po and 0.25 mg/kg, iv. The following applies: in vivo. It is filed as ADME, organism-based, Canis lupus familiaris. In short, it runs like this:
as §1

Usually IC50 stands for the point on the concentration scale where inhibition reaches its midpoint. What is called AUC is the area under the concentration-time curve, a measure of exposure. What is called bioavailability is dose-corrected exposure relative to a reference, in per cent. What is called solubility is how much of the substance goes into solution per volume. By half-life is commonly meant how long it takes for the measured level to halve. In the case of `N#Cc1cc(Cl)cc(Oc2cc(OCc3n[nH]c4ncccc34)ccc2Cl)c1`, the half-inhibitory concentration (IC50) in [1] is 0.0011 µM; in data set [2] it was 0.0041 µM; in data set [5], 0.0048 µM; in data set [9], 0.0018 µM; in data set [10] it was 0.0341 µM; in data set [11] it was 0.0171 µM. Also, the IC50 in data set [15] was 0.0002 µM; in [16], 0.004 µM; in [18], 0.9 µM; in data set [19], 0.006 µM; in data set [20], 0.0015 µM; in data set [25] it was 0.0005 µM. Also, the IC50 in data set [26] worked out at 0.0025 µM; in data set [29] it was 0.0004 µM; in data set [32] it was 0.0068 µM; in [36], 0.0048 µM. For the same molecule, the AUC in data set [3] worked out at 9.5 µM·h; in data set [17], 1.6 µM·h; in data set [35], 0.3 µM·h. Moreover, the results for the bioavailability in data set [4], in data set [7] and in data set [27] were 17%, 3% and 58%, respectively. The solubility in [6] was 0.1 µg/mL (≈ 0.243 µM); in data set [8] it was under 0.1 µg/mL. In addition, the Vd in data set [12] came to 4.4 L/kg; in [31] it was 5.3 L/kg; in data set [37], 2.6 L/kg. In addition, the clearance is 8.9 mL/min/kg in data set [13], 19 mL/min/kg in data set [24] and 28 mL/min/kg in data set [34]. For the same molecule, the results for the half-life in [14], in [28] and in data set [33] were 4.1 h, 11.8 h and 8.2 h, respectively. The IC95 was 0.0146 µM in data set [21], 0.034 µM in [22], 0.0103 µM in data set [23] and 0.022 µM in data set [30].

On to `N#Cc1cc(Cl)cc(Oc2cc(OCc3n[nH]c4cccnc34)ccc2Cl)c1`, for which the IC50 in data set [15] is 0.74 µM; in [25], 0.04 µM; in data set [29], 0.0036 µM. Moreover, the results for the IC95 in data set [21], in [22] and in [23] were 2.77 µM, 0.922 µM and 0.307 µM, respectively.

For the molecule `N#Cc1cc(Cl)cc(Oc2cc(OCc3n[nH]c4cnccc34)ccc2Cl)c1`, the IC50 in data set [15] was found to be 0.0039 µM; in [25] it was 0.0013 µM; in data set [29] it was 0.0008 µM. Moreover, the IC95 in data set [21] amounted to 0.0342 µM; in data set [22], 0.034 µM; in data set [23], 0.0108 µM; in data set [30], 0.031 µM.

`O=C1Nc2ccc(Cl)cc2[C@@](C#CC2CC2)(C(F)(F)F)O1` [EFAVIRENZ]: the IC95 in [21] turned out to be 0.245 µM; in data set [22], 0.042 µM; in data set [23], 0.0046 µM; in [30] it was 0.087 µM.
